Source: ChEMBL document CHEMBL5108087, “Synthesis and biological evaluation of paeoveitol D derivatives as new melatonin receptor agonists with antidepressant activities” (RSC Med Chem, 2022)
pEC50: −log10 of the molar value. Calls of active or inactive are those of the source. The calls are words filed in the database; no cut-off is given here.

Legend:
[1] = biological target: Melatonin receptor type 1A (Homo sapiens, UniProt P48039); experiment: Agonist activity at human MT1 receptor expressed in HEK293 cells by Fluo-8 based calcium assay; type: functional, cell-based
[2] = biological target: T1, Melatonin receptor type 1B (Homo sapiens, UniProt P49286); experiment: Agonist activity at human MT2 receptor expressed in HEK293 cells by Fluo-8 based calcium assay; type: functional, cell-based
T1 sequence (P49286 whole entry): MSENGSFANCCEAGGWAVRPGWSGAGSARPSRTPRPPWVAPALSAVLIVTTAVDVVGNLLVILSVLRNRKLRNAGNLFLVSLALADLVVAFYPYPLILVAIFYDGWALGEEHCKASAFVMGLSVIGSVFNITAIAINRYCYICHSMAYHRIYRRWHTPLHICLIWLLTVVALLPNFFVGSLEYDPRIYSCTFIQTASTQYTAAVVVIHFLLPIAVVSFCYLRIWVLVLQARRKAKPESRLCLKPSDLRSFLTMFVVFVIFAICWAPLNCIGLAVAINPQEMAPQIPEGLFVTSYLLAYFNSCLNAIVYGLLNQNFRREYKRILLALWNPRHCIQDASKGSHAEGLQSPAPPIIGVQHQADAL

HEK293T [3] = experiment: (§1) Agonist activity at human MT2 N175A mutant receptor transfected in HEK293T cells co-transfected with tet-inducible luciferase reporter plasmid, pCDNA3.1(+)-CMV-betaArrestin2-tev plasmid and TANGO plasmid assessed as shift in concentration response curve incubated for 24 hrs by TANGO-GPCR assay based luminescence plate reader analysis relative to agomelatine; type: cell-based; details: filed as agonist
How it was run: (§2)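 293T cells transiently transfected with tet-inducible luciferase reporter, pCDNA3.1(+)-CMV-bArrestin2-tev and TANGO receptor plasmids (wild-type or point mutant). Next day plated at 20 000 cells/well on poly-L-lysine; drug added day 3. Day 4, Bright-Glo added, 20 min, then luminescence read. Concentration–response curves fitted; data mean ± SD.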

HEK293T [4] = experiment: as §1, with “Q194A” for “N175A”; type: cell-based; details: filed as agonist; how it was run: as §2
Mus musculus = experiment: Antidepressant activity in Kunming mouse assessed as decrease in immobility time at 20 mg/kg, po and measured after 14 days by forced swim test relative to control; type: functional, organism-based; details: time 14.0 day
How it was run: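 Male Kunming mice, 15–18 g, given the test compound orally for 14 days. Forced swim then done in a cylinder 25 cm high and 15 cm in diameter, water 10 cm deep at 25 ± 1 °C. Swim lasted 6 min and immobility over the final 4 min was video-scored against the vehicle group.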

Melatonin receptor type 1A, sequence (P48039 whole entry): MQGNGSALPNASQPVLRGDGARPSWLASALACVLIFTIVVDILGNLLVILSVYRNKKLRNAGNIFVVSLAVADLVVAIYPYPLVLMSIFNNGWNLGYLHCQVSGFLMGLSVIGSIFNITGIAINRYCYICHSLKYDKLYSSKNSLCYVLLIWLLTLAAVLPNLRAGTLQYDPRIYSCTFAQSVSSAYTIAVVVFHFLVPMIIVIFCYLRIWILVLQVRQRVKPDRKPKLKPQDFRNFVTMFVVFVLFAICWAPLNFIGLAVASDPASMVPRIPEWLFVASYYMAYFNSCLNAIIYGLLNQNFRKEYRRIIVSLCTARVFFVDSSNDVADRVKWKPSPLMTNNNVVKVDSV

Row | pEC50 [1] | pEC50 [2] | SMILES | Activity (HEK293T [3]) | Activity (HEK293T [4]) | Activity (Mus musculus)
1 | 3.44 | 3.44 | CCN(CC)Cc1coc2cc(C)c(OC)cc12 |  |  | 
2 |  |  | COc1ccc2cccc(CCNC(C)=O)c2c1 | Active | Active | Active
